T cruzi inh – inhibitors of intracellular T. cruzi growth, primary screen, luminescence, NIH3T3 host cells | T. cruzi beta-gal in NIH3T3, 90 h | 300,000 compounds, 1.4% hits | AID 1885, 2009 | inhibition, % (test concentration not listed);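 active = mean inhibition across valid replicates above about 55%, limit read from the data; inconclusive = mean below that limit but half or more replicates reach it; inactive = mean below it, under half of replicates reach it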;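 note: signal also drops with host cell toxicity which is not excluded here; 0% = plate median of DMSO wells and 100% = zero luminescence signal; higher percent means less beta-gal luminescence so fewer parasites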
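Assay system: NIH/3T3 host cells with β-galactosidase reporter T. cruzi; input: 5,000 host fibroblasts per well; compound: single 50 nL compound addition per well in DMSO; timing: ≥90 h infection period, 3 h prior cell attachment; measured by: GalScreen β-gal luminescence, detergent lysis, 60 min; evaluation: percent inhibition of parasite-derived β-gal signal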
UPR CHOP act – activators of apoptotic CHOP UPR arm, primary screen, cell-based, CHO-CHOP luciferase reporter, luminescence, uHTS; UPR activation; percent of tunicamycin response over DMSO baseline; activation, % at 10 µM; 330,000 compounds, 0.34% hits; AID 449763, 2010;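 active = at 10 µM dose, activation of 40% or more, normalized to positive control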;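 note: 100% = tunicamycin at 10 µg/mL and 0% = DMSO alone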
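System: CHO-CHOP luciferase reporter cell line; amount: 500 cells/well; buffer or medium: F12 medium containing 10% fetal bovine serum; incubation: 6 h compound exposure at 37 °C after overnight seeding; measured by: luciferase luminescence after 10 min with Steady-Glo reagent; evaluation: % reporter activation, DMSO baseline versus tunicamycin full activation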
CHOP inh – inhibitors of CHOP promoter induction, primary screen, cell-based, unfolded protein response, luciferase reporter. inhibition, % at 10 µM. CHO-K1 CHOP-promoter luciferase, tunicamycin-induced, 15-18 h. 220,000 compounds, 3.8% hits;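 active = compounds that reduced the stress-induced luciferase reporter signal by more than about 70% of percent inhibition, limit read from the data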;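 note: 0% = tunicamycin plus vehicle and 100% = wells without tunicamycin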
XBP1 UPR activ – activators of adaptive XBP1 UPR arm, primary screen, cell-based, CHO-XBP1 luciferase reporter, luminescence, uHTS; AID 463104, 2010; 330,000 compounds, 0.33% hits; IRE1-XBP1 UPR activation; percent of tunicamycin response, DMSO as zero; activation, % at 20 µM;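 active = versus positive control, 20 µM dose yields 30% or more activation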;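 note: 100% = tunicamycin at 10 µg/mL and 0% = DMSO only wells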
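Signal: luciferase luminescence; Assay system: CHO-XBP1 luciferase reporter cells; Amount: one thousand reporter cells per well; Dosing: 20 µM single concentration, DMSO 1%; Benchmarks: high control tunicamycin 10 µg/mL final, low control DMSO vehicle only; Schedule: 6 h compound exposure at 37 °C, 5% CO2; Evaluation: percent activation relative to tunicamycin reference.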
Dynein transport – inhibitors of GR-EGFP nuclear translocation, primary screen, dynein cargo transport inhibitor project, imaging, high-content, 3617.4 mouse cells; test concentration mostly 20 µM; stimulated with dexamethasone, 1 µM; hits give low values; z-score, hits read low; 220,000 compounds, 0.47% hits;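 active = plate z-score of nuclear minus cytoplasmic receptor signal below a set negative limit, without overly bright fluorescence or cell loss, cut at about -3.5 in these data, passing the limit was not always enough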;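 note: z-score of nuclear minus cytoplasmic ring GR-EGFP intensity difference per well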
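Also added – dexamethasone, 1.0 µM final · Buffer or medium – tet-free, stripped-serum medium · Schedule – induction 48 h, compound 1 h, agonist 30 min · Detection – formaldehyde fixation, Hoechst nuclear stain, 10x automated fluorescence imaging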
L major viab – Leishmania major promastigote growth inhibition, primary screen. Leishmania major promastigotes, resazurin fluorescence viability. inhibition, % at 10 µM. 200,000 compounds, 9% hits; in the data active = inhibition above about 50%;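 note: promastigotes grown with compound for 44 hours at 28 °C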
* marks the source's active call; other numbers are inactive results. This excerpt belongs to a sample that is enriched for hits.

For CCOc1ccc(NC(=O)CN(C)C(=O)c2sc3ccccc3c2Cl)cc1OCC the results were T cruzi inh 0, UPR CHOP act -1 and XBP1 UPR activ -1.
`CC1CCCC(NC(=O)CCC(=O)NCc2ccccc2)C1C` (configuration not stated) gave T cruzi inh 0, UPR CHOP act 0 and XBP1 UPR activ -2.
For COCCNC(=S)NC(=O)CC12CC3CC(CC(C3)C1)C2 the results were T cruzi inh 27, UPR CHOP act -2, CHOP inh 33, XBP1 UPR activ 0, Dynein transport -0.69 and L major viab 88*.
`COc1ccc2c(-c3ccccc3)cc(SCC(=O)NC(N)=O)nc2c1` gave UPR CHOP act -2, CHOP inh 77*, XBP1 UPR activ -1, Dynein transport -0.85 and L major viab -5.
COc1ccc(C(=O)/C=C/c2ccc(OC)c(CN3CCOCC3)c2)cc1 was read as T cruzi inh 0, UPR CHOP act 1, CHOP inh -47, XBP1 UPR activ -2, Dynein transport -2.2 and L major viab 86*.
Screening CC(Cl)C(=O)NC(=O)NC12CC3CC(CC(C3)C1)C2 (configuration not stated) returned T cruzi inh -15, UPR CHOP act 2, CHOP inh 12, XBP1 UPR activ 2, Dynein transport -0.62 and L major viab -2.
Screening COc1ccc(C[C@H]2CN3C(=NC[C@@H]3Cc3ccccc3)N2CCNC(=O)c2ccc(C)c(Br)c2)cc1 returned T cruzi inh 48, UPR CHOP act 3, CHOP inh -2, XBP1 UPR activ 7, Dynein transport -4.4 and L major viab 95*.
For O=C(Nc1cccc([N+](=O)[O-])c1)c1cnccn1 the results were T cruzi inh 5, UPR CHOP act 0, CHOP inh 9, XBP1 UPR activ -3, Dynein transport 0.39 and L major viab 65*.
For COc1ccc(-c2cc(C(=O)NCc3ccco3)c3ccccc3n2)cc1OC the results were T cruzi inh 7, UPR CHOP act 7 and XBP1 UPR activ 1.
O=C(O)CC(NC(=O)c1ccccc1NC(=O)c1ccccc1)C(=O)O (configuration not stated) was read as T cruzi inh -6, UPR CHOP act -2, CHOP inh 22, XBP1 UPR activ -1, Dynein transport -0.96 and L major viab -5.
Screening O=C(CCc1ccccc1)NNc1cc(N2CCCCC2)nc(N2CCCCC2)n1 returned T cruzi inh 57*, UPR CHOP act -1, CHOP inh 61, XBP1 UPR activ 1, Dynein transport -0.061 and L major viab 0.
`CCCn1c(N)c(N(CCOC)C(=O)Cc2ccc(S(=O)(=O)N3CCOCC3)s2)c(=O)[nH]c1=O` gave T cruzi inh -15, UPR CHOP act 0 and XBP1 UPR activ -1.
`COc1cnc(-c2ccccn2)nc1Sc1ccccc1Cl` gave T cruzi inh 60*, UPR CHOP act 1, CHOP inh 46, XBP1 UPR activ 8 and L major viab 101*.
Cc1cccc(/C(N)=N/OC(=O)N2c3ccccc3Sc3ccccc32)c1 was read as T cruzi inh 43, UPR CHOP act 1, CHOP inh 62, XBP1 UPR activ 1, Dynein transport -0.61 and L major viab 71*.
Screening CCSc1ncc(/C=N/Nc2ccc([N+](=O)[O-])cc2)n1C returned T cruzi inh 4, UPR CHOP act 9, CHOP inh 78*, XBP1 UPR activ 4, Dynein transport -0.94 and L major viab 4.
Screening Cc1ccc(C2=NN(CCC(=O)NCCC(C)C)C(=O)CC2)cc1 returned T cruzi inh -25, UPR CHOP act 1, CHOP inh 30, XBP1 UPR activ -1, Dynein transport 0.12 and L major viab 73*.
For O=C(CN1C(=O)NC(c2ccccc2)(c2ccccc2)C1=O)NCCNCCO the results were T cruzi inh -4, UPR CHOP act 0 and XBP1 UPR activ -5.
CN(CCOc1ccccc1)C(=O)c1cc([N+](=O)[O-])ccc1N1CCOCC1 was read as T cruzi inh 11, UPR CHOP act -1 and XBP1 UPR activ 3.
CCN(CC)CCCN(C(=O)c1cccs1)c1nc(-c2ccc(OC)cc2)cs1 was read as T cruzi inh 43, UPR CHOP act -1, CHOP inh -4, XBP1 UPR activ 1, Dynein transport -0.59 and L major viab 101*.
Screening COC(=O)/C=c1/s/c(=C(\C#N)C(=O)NCc2ccco2)n(-c2ccccc2)c1=O returned T cruzi inh 9, UPR CHOP act 1, CHOP inh 0, XBP1 UPR activ -3, Dynein transport 0.8 and L major viab 3.
For COc1ccc(NC(=S)Nc2cccnc2)c(OC)c1 the results were T cruzi inh -11, UPR CHOP act 0, CHOP inh -15, XBP1 UPR activ 0, Dynein transport -0.55 and L major viab 5.
`Cc1[nH]n(-c2ccccc2)c(=O)c1/C=N/Nc1nncc(-c2ccccc2)n1` gave T cruzi inh 70*, UPR CHOP act 5, CHOP inh 77*, XBP1 UPR activ 1, Dynein transport 1.3 and L major viab 100*.
`CC(C)n1c(NCc2nc3ccccc3n2C)nc2ccccc21` gave T cruzi inh 2, UPR CHOP act 2, CHOP inh 41, XBP1 UPR activ 0, Dynein transport -0.52 and L major viab 60*.
CSc1ccc(/C=N/NC(=O)CNc2ccc3ccccc3c2)cc1 was read as T cruzi inh 4, UPR CHOP act -1, CHOP inh 10, XBP1 UPR activ 0, Dynein transport 0.45 and L major viab -1.
COc1ccc(NC(=O)N2CCCC(c3ccccc3)C2)cc1 (configuration not stated) was read as T cruzi inh -15, UPR CHOP act 1 and XBP1 UPR activ 0.
COC(=O)Cc1ccc(NC(=S)NCCO)cc1 was read as T cruzi inh -6, UPR CHOP act 0, CHOP inh 10, XBP1 UPR activ -1 and Dynein transport -0.55.
`Cn1c(=O)c2c(SC3CCCC3)nc(C3CC3)nc2n(C)c1=O` gave T cruzi inh -17, UPR CHOP act 1, CHOP inh 80*, XBP1 UPR activ 11, Dynein transport -0.19 and L major viab 2.
Screening COc1ccc(OC)c(N(CC(=O)NCCSCc2ccc(C)cc2)S(C)(=O)=O)c1 returned T cruzi inh -9, UPR CHOP act 0 and XBP1 UPR activ -3.
